# GSTO1 counter – blocks human GSTO1 in RBBP9 counter-screen; P78417; recombinant GSTO1, activity-based probe fluorescence polarization; inhibition, % at 5.96 µM; hit rate 1.1% among 300,000; AID 1974;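 active = inhibition above the campaign mean inhibition plus 3 SD, cut at about 35% in these data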
# procasp7 counter – activates human procaspase-7, counter-screen for procaspase-3 activators; activation, % at 8.5 µM; recombinant procaspase-7, Ac-DEVD-pNA absorbance 405 nm; D23A/D198A/D206A triple mutant, cannot self-cleave; scale: DMSO 0, 5 µM enzyme 100; hit rate 0.093% among 330,000;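 active = percent activation above the screen-wide mean plus 3 SD, cut at about 25% in these data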
#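 Detection: p-Nitroaniline absorbance at 405 nm, read at 0 and 120 min; system: Uncleavable procaspase-7 mutant enzyme; evaluation: % activation from two-timepoint absorbance difference, scaled to controls; times: 1 h enzyme–compound preincubation and 2 h substrate reaction, both 25 °C; buffer or medium: Zinc-free HEPES pH 7.4 with 300 mM NaCl, 0.01% Triton X-100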
# ZTA counter – blocks Epstein-Barr virus ZTA, an EBNA-1 counter-screen; P03206; ZTA-DNA binding, fluorescence polarization; inhibition, % at 11 µM; hit rate 0.15% among 320,000; in the data active = inhibition above about 33%
# EBNA-1 inh – blocks EBNA-1 binding to DNA; EBNA-1 DNA binding, fluorescence polarization; inhibition, % at 14.8 µM; hit rate 0.34% among 300,000; AID 1950; in the data active = inhibition above about 28%
# procasp3 activ – procaspase-3 (human) activation. activation, % at 8.5 µM. hit rate 0.11% among 330,000. recombinant procaspase-3 D3A, Ac-DEVD-pNA absorbance 405 nm;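 active = activation above the mean of all tested compounds plus 3 SD, cut at about 21% in these data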
#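 assay system = Procaspase-3 D3A mutant | signal = absorbance at 405 nm, 0 and 120 min | times = 1 h preincubation plus 2 h reaction at 25 °C | repeats = single replicate | read-out = % activation between DMSO and enzyme-spiked controls | medium = Zinc-free HEPES saline buffer with Triton X-100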
# Apaf-1 inh – blocks human Apaf-1 apoptosome activity. O14727. reconstituted apoptosome caspase-3 activity, DEVD-Rh110 fluorescence. inhibition, % at 20 µM. hit rate 0.71% among 330,000. AID 489030; active = inhibition of at least 40% at 20 µM
#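 Material: cell-free apoptosome with Apaf-1, procaspase-3 and caspase-9; Buffer or medium: Hepes pH 7.5 with detergent and BSA; Reagent: cytochrome c trigger plus (Z-DEVD)2-Rh110 caspase-3 substrate; Times: compound with Apaf-1, dATP, procaspase-3 30 min, then 50 min reaction, room temperature; Technique: Rh110 fluorescence intensity.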
# Zta DNA confirm – EBV ZTA DNA binding inhibition, confirmation; shares compounds with ZTA counter; Zta-ZRE DNA binding, fluorescence polarization; inhibition, % at 11.1 µM; hit rate 30% among 320;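 active = mean inhibition across triplicate runs above the hit threshold derived for the original primary screen, cut at about 33% in these data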
# EBNA-1 counter – blocks EBNA-1 DNA binding in ZTA counter-screen. shares compounds with ZTA counter. fluorescence polarization. inhibition, % at 14.8 µM. 320 tested, under 10 active. AID 2362; call rule not given here
# A number is an active result; . = inactive; / = no result shown. Shown are actives, neighbours in structure and some others; about 1.8% of the full set was active somewhere.
SMILES,GSTO1 counter,procasp7 counter,ZTA counter,EBNA-1 inh,procasp3 activ,Apaf-1 inh,Zta DNA confirm,EBNA-1 counter
COc1ccc(/C=C/C(=O)Nc2ccc(N3CCOCC3)cc2)cc1,.,.,.,.,.,/,/,/
COc1cc(NC(=O)c2csc(N)n2)cc(C(=O)Nc2cccc(C(F)(F)F)c2)c1,.,.,41.2,.,.,.,.,.
FC(F)Sc1ccc(NC(=S)NC2CCCC2)cc1,.,.,.,.,.,.,/,/
O=C(/C=C/c1ccco1)NC(=S)Nc1ccc(C(=O)O)cc1,.,.,54,.,.,.,38,.
O=C(COc1ccc(S(=O)(=O)NC2CCCCC2)cc1Cl)NCC1CCCO1 (configuration not stated),.,.,152,.,.,.,.,.
COc1ccc(Sc2nc3ccccc3n3c(C(F)(F)F)nnc23)cc1,.,.,46.9,.,.,.,.,.
C/C=C\C=C\C(=O)N1CC2(CC(c3cccc(NC(=O)CC)c3)=NO2)C[C@H]1C(N)=O (some centres not stated),.,.,35,.,.,.,.,.
Nc1nc(Nc2ccccc2F)sc1C(=O)c1ccccc1,.,.,52,.,.,.,.,.
CC(C)c1onc(C(=O)N2CCN(Cc3ccccc3)CC2)c1[N+](=O)[O-],.,.,.,.,.,.,/,/
COc1cccc(NS(=O)(=O)c2ccc3c(c2)C2C=CCC2C(c2ccc(C(=O)O)cc2)N3)c1 (configuration not stated),.,.,38.5,.,.,/,.,.
COc1cccc(NC(=S)N2CCc3cc(OC)c(OC)cc3C2)c1,.,.,47.9,.,.,.,.,.
O=c1[nH]c(-c2ccc(Cl)cc2)nc(=S)[nH]1,.,.,46,.,.,.,.,.
O=c1cc(-c2ccccc2)[nH]n1-c1nc2ccccc2[nH]1,.,.,.,.,.,.,/,/
O=C(CSc1ncnc2scc(-c3ccccc3)c12)N1CCN(Cc2ccc3c(c2)OCO3)CC1,.,.,59,.,.,.,160,72
O=C(NC1CCCCC1)C1(S(=O)(=O)c2ccc(Cl)cc2)CC1,.,.,.,.,.,.,/,/
CC(C(=O)OCC(=O)c1ccc(Br)cc1)N1C(=O)C2C3C=CC(C3)C2C1=O (configuration not stated),.,.,35.6,.,.,.,.,.
O=C(NNS(=O)(=O)c1ccc([N+](=O)[O-])cc1)C(=O)Nc1cccc(C(=O)O)c1,.,.,.,.,.,.,/,/
COc1ccc(CNC(=O)[C@H](C)NC(=O)C2CCN(S(=O)(=O)c3ccc(F)cc3)CC2)cc1,.,.,.,.,.,.,/,/
COc1cccc(-n2cc(C(=O)NC(C)C)c3ccccc3c2=O)c1,.,.,155,.,.,.,.,.
CCc1nc2ccc(C(=O)N3CCN(c4ccccc4)CC3)cc2nc1CC,.,.,.,.,.,.,/,/
CC1Cc2ccccc2N1C(=O)CSc1nncs1 (configuration not stated),/,.,.,/,.,.,/,/
Cc1ccc(-n2nc(C(=O)NCc3ccco3)c3c4ccccc4n(C)c3c2=O)cc1,.,.,45,.,.,.,.,.
COc1cc(/C=C/C(=O)/C=C(O)/C=C/c2ccc(O)c(OC)c2)ccc1O,/,.,33.6,/,.,.,.,.
O=C(C1CCN(S(=O)(=O)c2ccccc2F)CC1)N1CCCC1,/,/,/,/,/,.,/,/
COc1cc(/C=N/NC(=O)c2ccccc2NS(=O)(=O)c2cccs2)ccc1O,/,/,/,/,/,.,/,/
SMILES,GSTO1 counter,procasp7 counter,ZTA counter,EBNA-1 inh,procasp3 activ,Apaf-1 inh,Zta DNA confirm,EBNA-1 counter
CN1CCC(=C2c3ccccc3C(O)c3ccccc32)CC1 (configuration not stated),.,.,.,.,.,.,/,/
CC(C)N(C(=O)[C@H]1C[C@H](CC(=O)NCCCn2ccnc2)C(=O)N2CCc3c([nH]c4ccc(Cl)cc34)[C@]12C)C(C)C,/,.,/,/,.,.,/,/
CCCN(CCC)C(=O)COc1cc(=O)n(CC)c2ccccc12,.,.,118,.,.,.,.,.
COc1cc(/C=C2\S/C(=N/S(=O)(=O)Cc3ccccc3)NC2=O)c([N+](=O)[O-])cc1OC,.,.,39.0,.,.,.,.,.
COc1cc(C#Cc2c(-c3cncn3C)n(C)c3ccc(-c4cnc(OC)nc4)cc23)cc(OC)c1,/,.,38,/,.,42,.,.
COc1ccccc1CNC(=O)/C(C#N)=C/c1ccc(OC)c(OC)c1OC,.,.,.,.,.,.,/,/
Cc1nc2c(-c3ccc(F)cc3)cnn2c(N)c1-c1ccc(F)cc1,.,.,38.0,.,.,.,.,.
O=C(CN1C(=O)CNC1=O)Nc1cc(Cl)cc(Cl)c1,/,.,/,/,.,.,/,/
Cc1ccn(CC(C)C(=O)O)n1 (configuration not stated),.,.,166,.,.,.,.,.
CCOc1ccccc1/C=C/c1onc(C)c1S(=O)(=O)N1CCC(C(=O)NC(C)(C)C)CC1,.,.,.,.,.,.,/,/
COC(=O)[C@]1(CC(C)C)N[C@H](c2ccc(-c3ccc(F)cc3)cc2)[C@@H]2C(=O)N(C)C(=O)[C@@H]21,.,.,.,.,.,.,/,/
COc1ccc(C2=[N+](C)CCn3cccc32)c(OC)c1,.,.,33,.,.,.,.,.
COc1ccc2[nH]c(=O)cc(C(=O)O)c2c1,.,.,.,.,.,.,/,/
Cc1ccc(C(C(=O)NC2CCCC2)N(Cc2ccc3c(c2)OCO3)C(=O)c2snc(C(N)=O)c2N)cc1 (configuration not stated),.,.,57,.,.,.,.,.
O=C(Nn1c(C2CCC2)nc2ccccc2c1=O)c1cccs1,.,.,34,.,.,.,.,.
C[C@H]1CCC(=O)N([C@H](COc2ccccc2)Cc2ccccc2)CC1,.,.,40.0,.,.,.,.,.
CCOC(=O)c1c(C)oc2c1c(C=NC1CCS(=O)(=O)C1)c(O)c1ccccc12 (configuration not stated),.,.,.,.,.,/,/,/
Cc1cc(C)n2nc(SCC(=O)N3CCN(c4ccccc4)CC3)nc2n1,/,.,/,/,.,.,/,/
O=C(CCCCCN1C(=O)CCC1=O)Nc1ccc2c(c1)OCCO2,.,.,34.1,.,.,.,.,.
CC(C)c1ccc(NC(=O)COc2ccc(S(=O)(=O)N3CCOCC3)cc2)cc1,.,.,35,.,.,.,.,.
CCNC(=S)N(CCCN(C)C)Cc1cc2cc3c(cc2[nH]c1=O)OCCO3,.,.,.,.,.,.,/,/

# Bioassay records deposited in PubChem by several laboratories.
